From ChEMBL document CHEMBL5625176, “Immunosuppressive effects of new thiophene-based KV1.3 inhibitors” (Eur J Med Chem, 2023)
In brackets after ≈: the same amount, converted by molar mass. Activity calls are given as the source filed them. No cut-off for these calls is given here.

Assays:
T-cell [1] = assay: Induction of cell cycle arrest at G0/G1 phase in human PBMC derived PHA-activated T-lymphocytes assessed as reduction S phase cells at 30 uM measured after 5 days by flow cytometric analysis; type: functional, cell-based; conditions: time 5.0 day
Method in brief: (§1)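 PHA-activated PBMC exposed to compounds (30 μM) for 5 days in RPMI/10% heat-inactivated calf serum/2 mM L-glutamine, scraped off and incubated 1 h at 4 °C in the dark. Cell cycle read by flow cytometry and scored as G0/G1 versus cycling (S+G2/M) percentage. Mean ± SD of 3 experiments; unpaired t-test against untreated cells.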

[2] = target: T1, Potassium voltage-gated channel subfamily A member 3 (Homo sapiens, UniProt P22001); assay: Inhibition of human Kv1.3 expressed in mouse LTK- cells by manual patch clamp electrophysiological recording; type: cell-based
Method in brief: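 Mouse Ltk⁻ fibroblasts in DMEM/10% horse serum transiently transfected with hKv1.3 plasmid plus eGFP marker, and recorded 24 h later. Whole-cell patch clamp at 20–23 °C. Compounds diluted from DMSO stocks with final DMSO ≤0.1%, with 0.1% DMSO as vehicle control. Normalized current plotted against concentration and fitted with the Hill equation for IC50; mean ± SEM, n = cells.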

[3] = target: Potassium voltage-gated channel subfamily A member 2 (Homo sapiens, UniProt P16389); assay: Inhibition of Kv1.2 (unknown origin) expressed in Xenopus laevis Oocyte cells by electrophysiological recording; type: cell-based
Method in brief: (§2)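 Kv1.x cRNA expressed in defolliculated Xenopus oocytes and recorded by two-electrode voltage clamp 1–4 days after injection, at 18–22 °C in ND96 pH 7.5. 1 s pulses, analysed at 0 mV. Compounds applied at rising concentrations with ≤0.5% DMSO, and current inhibition relative to control fitted with the Hill equation.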

[4] = target: T1, Potassium voltage-gated channel subfamily A member 3; assay: Inhibition of human Kv1.3 expressed in Xenopus laevis Oocyte cells at 10 uM by manual patch clamp method relative to control; type: cell-based
Method in brief: (§3)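 Human Kv1.3 cRNA injected into defolliculated Xenopus oocytes. Two-electrode voltage clamp 1–4 days later at 18–22 °C in ND96 (pH 7.5). Currents evoked by 1 s depolarizations, with inhibition read at the 0 mV step. Compounds from DMSO stock at ≤0.5% DMSO, either single 10 μM or rising concentrations fitted with the Hill equation for IC50.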

[5] = target: T1, Potassium voltage-gated channel subfamily A member 3; assay: Inhibition of Kv1.3 (unknown origin) expressed in PBMC derived PHA-activated T-lymphocyte cells incubated for 5 days by manual patch clamp method; type: cell-based
Method in brief: (§4)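 Whole-cell recording on PBMC stimulated 5 days with PHA-L (240 ng/mL); about 90% of cells CD3⁺. Large cells chosen; cells with currents ≤500–600 pA discarded. Bath in mM: 130 NaCl, 5 KCl, 2 CaCl₂, 2 MgCl₂, 10 HEPES, 5 glucose, pH 7.4; pipette KF-based with 11 EGTA, pH 7.2. Leak-subtracted two-step outward K⁺ current. Single concentration 5 μM, or 0.05 nM–50 μM for curves; peak normalized to control.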

[6] = target: Potassium voltage-gated channel subfamily A member 4 (Homo sapiens) (UniProt P22459); assay: Inhibition of Kv1.4 (unknown origin) expressed in Xenopus laevis Oocyte cells by electrophysiological recordings relative to control; type: cell-based; conditions: concentration not given here; method in brief: as §2
[7] = target: Potassium voltage-gated channel subfamily A member 1 (Homo sapiens, UniProt Q09470); assay: Inhibition of Kv1.1 (unknown origin) expressed in Xenopus laevis Oocyte cells by electrophysiological recording; type: cell-based; method in brief: as §2
[8] = target: Potassium voltage-gated channel subfamily A member 6 (Homo sapiens) (UniProt P17658); assay: Inhibition of Kv1.6 (unknown origin) expressed in Xenopus laevis Oocyte cells by electrophysiological recordings relative to control; type: cell-based; conditions: concentration not given here; method in brief: as §2
T-cell [9] = assay: Induction of cell cycle arrest at G0/G1 phase in human PBMC derived PHA-activated T-lymphocytes assessed as reduction G2/M phase cells at 30 uM measured after 5 days by flow cytometric analysis; type: functional, cell-based; conditions: time 5.0 day; method in brief: as §1
T-cell line [10] = assay: Cytotoxicity against human PBMC derived PHA-activated T-lymphocytes assessed as effect on cell viability by trypan blue staining based analysis; type: toxicity; conditions: 30 µM
Method in brief: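 PBMC purified by Ficoll gradient with red-cell lysis, seeded at 1.5 × 10⁶ cells/mL in RPMI with 10% heat-inactivated serum and 2 mM L-glutamine. Activated with PHA-L 240 ng/mL alongside compounds at 30 μM. Viability of treated versus untreated cells judged by trypan blue staining.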

[11] = target: T1, Potassium voltage-gated channel subfamily A member 3; assay: Inhibition of Kv1.3 in human PBMC derived PHA-activated T-lymphocytes assessed as reduction in intracellular calcium level at 5 uM incubated for 2 hrs by Fluo-4 Ca2+ based flow cytometric analysis relative to control; type: cell-based; conditions: T-lymphocyte
Method in brief: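 PBMC activated 5 days with PHA, then given compounds at 5 μM for 2 h. Scraped and loaded with Fluo-4 (2 μM) plus anti-CD3-APC at 37 °C for 1 h, washed, and held 30 min at 37 °C with compound (5 μM) before flow cytometry. Fluo-4 MFI of the CD3⁺ gate, 3 replicates, normalized to untreated control; n = 4.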

[12] = target: T1, Potassium voltage-gated channel subfamily A member 3; assay: Inhibition of human Kv1.3 expressed in Xenopus laevis Oocyte cells by Electrophysiology recording; type: cell-based; method in brief: as §3
[13] = target: Potassium voltage-gated channel subfamily A member 5 (Homo sapiens) (UniProt P22460); assay: Inhibition of Kv1.5 (unknown origin) expressed in Xenopus laevis Oocyte cells by electrophysiological recordings relative to control; type: cell-based; conditions: concentration not given here; method in brief: as §2
[14] = Stability of compound in PBS at pH 7.4 measured for >=120 hrs by HPLC analysis; type: physicochemical; conditions: buffer, pH 7.4, 120 h
Method in brief: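 Aqueous stability: 10 mM DMSO stock diluted to a final 50 μM in PBS pH 7.4 with 20% MeCN and 0.5% DMSO, filtered, held at 37 °C. UPLC (BEH C18, 280 nm) injections every 4 h for the first 24 h, then every 8 h. Analyte AUC plotted against time; triplicates.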

hERG (KCNH2) = hERG (KCNH2) (Homo sapiens, UniProt Q12809); assay: Inhibition of hERG overexpressed in HEK293 cells at 5 uM relative to control; type: toxicity, cell-based; conditions: HEK293 cells overexpressing hERG
[15] = Thermodynamic solubility of the compound at pH 7.4 incubated for 24 hrs under shaking condition by HPLC analysis; type: physicochemical; conditions: buffer, read-out: Therm_solubility
Method in brief: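 Supernatant diluted 1:2 or 1:10 in 0.1% TFA/MeCN 1:1 and quantified by reversed-phase UPLC at 290 nm against a 7-point calibration (1–100 μM). Mean of two independent experiments, in μM.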

[16] = target: T1, Potassium voltage-gated channel subfamily A member 3; assay: Selectivity ratio of IC50 for inhibition of human Kv1.3 expressed in mouse LTK- cells to IC50 for inhibition of human Kv1.3 expressed in Xenopus laevis Oocyte cells; type: cell-based
T-cell [17] = assay: Inhibition of human PBMC derived PHA-activated T-lymphocytes activation assessed as inhibition of colony formation by measuring reduction in colony forming units at 30 uM incubated for 5 days by bright-field microscopic analysis; type: functional, cell-based; conditions: time 5.0 day
Method in brief: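 PBMC at 1.5 × 10⁶ cells/mL treated with compounds (30 μM) together with PHA-L (240 ng/mL) for 5 days in RPMI with 10% heat-inactivated bovine calf serum and 2 mM L-glutamine. After medium removal, wells imaged by bright-field microscopy at 2× and colonies (CFU) counted. Mean ± SD of 3 experiments.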

T-cell line [18] = assay: Cytotoxicity against human PBMC derived PHA-activated T-lymphocytes assessed as effect on total cell number at 30 uM incubated for 5 days by bright-field microscopic analysis; type: toxicity, cell-based; conditions: 120 h, time 5 day
Method in brief: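 Ficoll-purified PBMC at 1.5 × 10⁶ cells/mL in RPMI/10% heat-inactivated serum/2 mM L-glutamine, stimulated with PHA-L 240 ng/mL and exposed to compounds (30 μM) for 5 days. Cells then counted to give total cell number.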

[19] = target: T1, Potassium voltage-gated channel subfamily A member 3; assay: Inhibition of Kv1.3 (unknown origin) expressed in human PBMC derived PHA-activated T-lymphocyte cells assessed as reduction in total outward potassium current at 5 uM by patch clamp electrophysiology method; type: cell-based; method in brief: as §4

T1 sequence (P22001 whole entry): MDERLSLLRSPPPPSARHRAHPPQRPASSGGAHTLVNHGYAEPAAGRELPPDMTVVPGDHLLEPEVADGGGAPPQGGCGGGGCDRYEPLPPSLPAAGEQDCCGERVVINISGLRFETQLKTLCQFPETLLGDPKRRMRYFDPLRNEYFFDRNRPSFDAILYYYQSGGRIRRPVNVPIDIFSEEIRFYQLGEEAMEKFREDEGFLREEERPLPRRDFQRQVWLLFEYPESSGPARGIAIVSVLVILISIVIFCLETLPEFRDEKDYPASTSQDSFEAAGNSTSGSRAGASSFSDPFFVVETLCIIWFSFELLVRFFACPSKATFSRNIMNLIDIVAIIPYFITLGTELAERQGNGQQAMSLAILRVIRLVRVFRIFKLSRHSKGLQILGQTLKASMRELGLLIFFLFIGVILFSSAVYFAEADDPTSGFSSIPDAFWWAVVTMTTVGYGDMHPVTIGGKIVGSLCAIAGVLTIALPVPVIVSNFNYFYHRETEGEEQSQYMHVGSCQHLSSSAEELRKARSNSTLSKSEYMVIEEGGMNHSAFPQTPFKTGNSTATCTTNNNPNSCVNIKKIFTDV
Potassium voltage-gated channel subfamily A member 6 (Homo sapiens), sequence (P17658 whole entry): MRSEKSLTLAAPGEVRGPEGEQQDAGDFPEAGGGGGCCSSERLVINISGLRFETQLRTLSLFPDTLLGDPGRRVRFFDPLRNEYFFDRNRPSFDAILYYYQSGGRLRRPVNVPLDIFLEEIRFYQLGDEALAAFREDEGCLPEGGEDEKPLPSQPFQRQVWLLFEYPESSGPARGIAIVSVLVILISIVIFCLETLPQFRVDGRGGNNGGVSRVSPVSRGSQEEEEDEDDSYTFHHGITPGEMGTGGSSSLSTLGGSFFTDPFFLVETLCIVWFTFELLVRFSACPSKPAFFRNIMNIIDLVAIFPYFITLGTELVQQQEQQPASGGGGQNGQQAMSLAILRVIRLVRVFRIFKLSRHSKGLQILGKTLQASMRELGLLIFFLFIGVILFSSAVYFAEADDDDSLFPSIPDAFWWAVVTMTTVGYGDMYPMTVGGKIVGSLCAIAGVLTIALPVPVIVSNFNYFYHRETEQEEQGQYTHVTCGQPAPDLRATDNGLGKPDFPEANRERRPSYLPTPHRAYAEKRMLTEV
Potassium voltage-gated channel subfamily A member 1, sequence (Q09470 whole entry): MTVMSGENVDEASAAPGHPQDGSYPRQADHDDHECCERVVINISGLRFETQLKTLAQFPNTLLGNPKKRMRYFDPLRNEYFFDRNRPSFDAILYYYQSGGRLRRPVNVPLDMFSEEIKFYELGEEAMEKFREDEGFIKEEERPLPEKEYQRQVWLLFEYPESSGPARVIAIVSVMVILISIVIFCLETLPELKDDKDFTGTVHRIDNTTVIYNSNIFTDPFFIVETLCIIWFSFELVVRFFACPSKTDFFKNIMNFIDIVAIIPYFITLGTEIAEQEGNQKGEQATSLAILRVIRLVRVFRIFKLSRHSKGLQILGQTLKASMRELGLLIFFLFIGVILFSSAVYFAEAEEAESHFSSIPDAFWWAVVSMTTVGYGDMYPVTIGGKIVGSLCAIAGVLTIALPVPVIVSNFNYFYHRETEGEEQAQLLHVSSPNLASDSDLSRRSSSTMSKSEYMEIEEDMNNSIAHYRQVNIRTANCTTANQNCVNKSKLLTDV
Potassium voltage-gated channel subfamily A member 2, sequence (P16389 whole entry): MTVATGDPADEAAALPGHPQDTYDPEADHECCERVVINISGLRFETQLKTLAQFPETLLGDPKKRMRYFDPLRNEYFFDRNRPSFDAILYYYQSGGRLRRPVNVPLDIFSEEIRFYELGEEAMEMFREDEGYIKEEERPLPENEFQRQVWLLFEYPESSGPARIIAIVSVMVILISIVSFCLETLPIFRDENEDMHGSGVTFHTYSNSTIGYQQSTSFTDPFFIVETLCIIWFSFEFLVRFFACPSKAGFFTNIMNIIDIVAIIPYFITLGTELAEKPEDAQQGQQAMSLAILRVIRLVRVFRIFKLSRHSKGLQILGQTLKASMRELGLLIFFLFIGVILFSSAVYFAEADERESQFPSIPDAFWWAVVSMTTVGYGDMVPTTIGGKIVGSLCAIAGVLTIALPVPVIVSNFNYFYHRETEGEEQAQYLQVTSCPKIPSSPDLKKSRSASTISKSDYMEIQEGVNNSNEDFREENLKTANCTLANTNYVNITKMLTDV
Potassium voltage-gated channel subfamily A member 4 (Homo sapiens), sequence (P22459 whole entry): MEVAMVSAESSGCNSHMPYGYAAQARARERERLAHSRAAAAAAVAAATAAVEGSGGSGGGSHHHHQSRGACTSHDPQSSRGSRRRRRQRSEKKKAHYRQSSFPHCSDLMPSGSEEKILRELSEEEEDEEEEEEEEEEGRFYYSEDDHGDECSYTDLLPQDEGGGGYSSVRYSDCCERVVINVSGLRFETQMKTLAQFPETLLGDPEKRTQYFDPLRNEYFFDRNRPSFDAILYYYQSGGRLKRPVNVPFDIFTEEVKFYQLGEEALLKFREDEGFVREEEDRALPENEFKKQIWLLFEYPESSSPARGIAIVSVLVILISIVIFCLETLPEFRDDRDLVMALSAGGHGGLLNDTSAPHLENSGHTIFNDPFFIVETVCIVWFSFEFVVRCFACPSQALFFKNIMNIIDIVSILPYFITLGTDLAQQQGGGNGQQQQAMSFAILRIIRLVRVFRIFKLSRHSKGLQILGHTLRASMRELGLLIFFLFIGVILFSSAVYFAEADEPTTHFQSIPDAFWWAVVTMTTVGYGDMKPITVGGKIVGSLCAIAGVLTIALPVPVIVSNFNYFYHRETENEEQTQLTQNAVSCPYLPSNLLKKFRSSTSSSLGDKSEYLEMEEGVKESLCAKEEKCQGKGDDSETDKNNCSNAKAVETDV
hERG (KCNH2), sequence (Q12809 whole entry): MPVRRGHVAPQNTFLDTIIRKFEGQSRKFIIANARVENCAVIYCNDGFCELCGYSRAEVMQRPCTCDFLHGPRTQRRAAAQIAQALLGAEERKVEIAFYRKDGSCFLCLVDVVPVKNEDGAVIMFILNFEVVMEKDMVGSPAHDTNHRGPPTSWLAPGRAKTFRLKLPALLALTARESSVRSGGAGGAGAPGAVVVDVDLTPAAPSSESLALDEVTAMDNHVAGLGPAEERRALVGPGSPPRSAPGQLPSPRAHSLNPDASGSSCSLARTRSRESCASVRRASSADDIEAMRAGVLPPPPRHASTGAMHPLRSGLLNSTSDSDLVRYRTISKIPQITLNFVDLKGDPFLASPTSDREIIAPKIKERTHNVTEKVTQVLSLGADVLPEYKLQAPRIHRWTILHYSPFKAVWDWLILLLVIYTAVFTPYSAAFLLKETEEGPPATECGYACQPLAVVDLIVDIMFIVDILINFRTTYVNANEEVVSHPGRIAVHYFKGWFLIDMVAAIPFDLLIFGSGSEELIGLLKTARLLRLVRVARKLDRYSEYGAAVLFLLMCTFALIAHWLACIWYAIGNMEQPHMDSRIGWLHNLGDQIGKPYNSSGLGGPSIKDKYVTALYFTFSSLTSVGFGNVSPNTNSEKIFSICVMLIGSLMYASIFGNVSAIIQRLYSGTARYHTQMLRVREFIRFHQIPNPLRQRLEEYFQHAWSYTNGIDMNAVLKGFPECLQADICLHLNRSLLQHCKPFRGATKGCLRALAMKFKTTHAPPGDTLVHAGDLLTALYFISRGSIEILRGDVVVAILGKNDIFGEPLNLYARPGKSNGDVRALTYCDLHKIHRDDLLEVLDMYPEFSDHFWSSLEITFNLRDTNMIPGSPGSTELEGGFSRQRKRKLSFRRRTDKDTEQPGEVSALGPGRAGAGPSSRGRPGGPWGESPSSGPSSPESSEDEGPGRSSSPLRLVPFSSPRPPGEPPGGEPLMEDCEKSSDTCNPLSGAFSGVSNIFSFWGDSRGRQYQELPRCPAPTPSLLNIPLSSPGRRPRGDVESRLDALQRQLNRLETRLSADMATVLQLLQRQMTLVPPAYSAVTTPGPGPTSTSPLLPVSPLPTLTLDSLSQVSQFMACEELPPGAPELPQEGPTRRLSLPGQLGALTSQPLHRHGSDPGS
Potassium voltage-gated channel subfamily A member 5 (Homo sapiens), sequence (P22460 whole entry): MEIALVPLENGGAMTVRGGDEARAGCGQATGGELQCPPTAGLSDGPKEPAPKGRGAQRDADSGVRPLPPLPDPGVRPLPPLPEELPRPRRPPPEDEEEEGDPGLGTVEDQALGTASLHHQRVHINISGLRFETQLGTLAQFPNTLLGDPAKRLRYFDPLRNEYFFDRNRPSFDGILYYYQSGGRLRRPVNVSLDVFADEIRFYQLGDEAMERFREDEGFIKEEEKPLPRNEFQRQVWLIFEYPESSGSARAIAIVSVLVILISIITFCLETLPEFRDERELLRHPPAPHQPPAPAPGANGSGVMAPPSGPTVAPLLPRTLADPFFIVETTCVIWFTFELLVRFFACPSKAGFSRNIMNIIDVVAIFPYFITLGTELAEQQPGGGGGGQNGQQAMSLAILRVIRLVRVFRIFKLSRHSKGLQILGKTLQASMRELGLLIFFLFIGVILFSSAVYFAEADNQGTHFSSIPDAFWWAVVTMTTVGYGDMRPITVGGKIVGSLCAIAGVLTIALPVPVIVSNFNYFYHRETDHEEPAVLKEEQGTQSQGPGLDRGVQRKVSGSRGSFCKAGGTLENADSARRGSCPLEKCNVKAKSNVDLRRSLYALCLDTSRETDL

IC50 [2]: 230 nM
IC50 [3]: 308 nM
inhibition [4]: 90.7%
IC50 [5]: 26.1 nM
inhibition [6]: 6.4%
IC50 [7]: 124 nM
inhibition [8]: -1.1%
inhibition [11]: 27%
IC50 [12]: 136 nM
inhibition [13]: 11.4%
Stability [14]: Stable
solubility thermodynamic at 24 h [15]: 22 µM (≈ 9.47 µg/mL)
Ratio IC50 [16]: < 2
inhibition [19]: Active
Compound: CCCNC(=O)O[C@H]1CC[C@@](CNC(=O)c2ccccc2OC)(c2ccsc2)CC1
Activity (T-cell [1]): Active
Activity (T-cell [9]): Active
Activity (T-cell line [10]): Non-Toxic
inhibition at 5 µM (hERG (KCNH2)): 21%
inhibition (T-cell [17]): Active
Activity (T-cell line [18]): Non-Toxic
